Dynein cargo inh = dynein cargo transport inhibition | 3617.4 mouse cells, GR-EGFP nuclear translocation imaging; test concentration mostly 20 µM; stimulated with dexamethasone, 1 µM; active compounds read low | AID 1381 | z-score, hits read low | 220,000 tested, 0.47% active;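 active = plate z-score of nuclear minus cytoplasmic receptor signal below a set negative limit, without overly bright fluorescence or cell loss, cut at about -3.5 in these data, passing the limit was not always enough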;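 also: z-score of nuclear minus cytoplasmic ring GR-EGFP intensity difference per well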
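Schedule: 48 h induction, then 1 h compound, then 30 min agonist, 37 °C. Buffer or medium: tetracycline-free induction medium containing charcoal-stripped FBS. Reagent: 1.0 µM final dexamethasone stimulus. Evaluation: nuclear versus cytoplasmic GR-EGFP signal, averaged per well. Signal: high-content fluorescence imaging after fixation.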
bCat KO growth = beta-catenin-lacking colon tumor cell growth suppression | 140,000 tested, 1.5% active | HCT116 beta-catenin knockout viability, CellTiter-Glo, 60 h; active compounds read low | viability, % at 10 µM;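 active = viability at or under a set limit, the compound median less 4 SD, cut at about 6% in these data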;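 also: 0% = Hyamine 1622 control at 20 µM and 100% = untreated cell control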
L major viab = Leishmania major promastigote growth inhibition; inhibition, % at 10 µM; Leishmania major promastigotes, resazurin fluorescence viability; 200,000 tested, 9% active; in the data active = inhibition above about 50%;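 also: promastigotes grown with compound for 44 hours at 28 °C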
PTEN del growth = growth suppressors of cells with PTEN tumor suppressor deletion; HCT116 PTEN-null viability, CellTiter-Glo, 60 h; active compounds read low; viability, % at 10 µM; 140,000 tested, 1.2% active;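 active = viability at or below a set limit, 4 SD under the median of all tested compounds, cut at about 3.7% in these data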;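 also: PTEN knockout HCT116 line with beta catenin targeted HCT116 as companion control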
Autophagy mod = modulators of autophagy | AID 463193 | MEF GFP-LC3 puncta imaging; test concentration mostly 10 µM | 190,000 tested, 0.98% active | calls only at 10 µM (by protocol);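 active = percentage of spot-positive cells more than 3 SD above its plate mean, without a fluorescence outlier flag or 80% toxicity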;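 also: spot-positive cell cutoff set from DMSO-treated cells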
* marks the source's active call; other numbers are inactive results; i = inactive; . = no result shown; + = active, no number. A selection: hits, their analogues and other compounds. The true share with any hit is near 9.2%.

SMILES	Dynein cargo inh	bCat KO growth	L major viab	PTEN del growth	Autophagy mod
Cc1ccc(Cl)c(OCC(=O)Nc2ccc3c(c2)OCCO3)c1	-0.054	85	-2	87	i
Cc1ccc(Cn2c(=N)n(CC(=O)c3ccccc3)c3ccccc32)cc1	2.7	.	100*	.	+
Fc1cccc(F)c1-n1c(CN2CCOCC2)csc1=S	-1.5	.	-6	.	i
COc1ccc(S(=O)(=O)N2CCN(CCC(=O)Nc3ccc(F)cc3)CC2)cc1	-0.95	78	-9	88	i
O=C(O)CCN1C(=O)/C(=C/c2cn(-c3ccccc3)nc2-c2cccs2)SC1=S	-0.86	.	-4	.	i
O=C(Nc1ccc2ncccc2c1)c1cc(Cl)ccc1Cl	0.87	.	16	.	i
CCOC(=O)c1cc(-c2ccccc2)sc1NC(=O)CN1C(=O)NC(CC)(c2ccccc2)C1=O (stereo not given)	-1.1	78	51*	69	i
O=Cc1ccccc1OCCOc1ccc([N+](=O)[O-])cc1	0.5	.	52*	.	i
CC(C)(C)NC(=O)C(c1cccs1)N(Cc1ccc(F)cc1)C(=O)c1csnn1 (stereo not given)	0.94	.	6	.	i
COc1nc(Cl)cn(-c2ccc(C)cc2)c1=O	-0.51	92	-4	101	i
CC(=O)N1c2ccccc2N(Cc2ccc(C)cc2C)C(=O)C1(C)C	-1	12	94*	12	+
O=C1c2cccnc2C(=O)N1Cc1ccc(F)cc1	0.11	93	-3	87	i
COc1ccccc1NS(=O)(=O)c1ccc(NC(=O)Cc2cccs2)cc1	-0.015	84	2	81	i
COc1cc(CNCCCN2CCOCC2)c(Br)cc1OCC(=O)Nc1ccccc1C	0.049	.	57*	.	i
CCOc1ccc(-n2c(C)c(C(C)=O)c(C(C)=O)c2C)cc1	-0.69	85	-5	83	+
COc1cccc(/C=N/NC(=O)COc2cccc3cccnc23)c1O	-0.49	.	30	.	i

Compound activity (PubChem BioAssay)
